Measurements reported in ChEMBL document CHEMBL1132335, “Discovery and synthesis of (S)-3-[2-(3,4-dimethoxyphenyl)ethoxy]-2- (4,6-dimethylpyrimidin-2-yloxy)-3,3-diphenylpropionic acid (LU 302872), a novel orally active mixed ET(A)/ET(B) receptor antagonist” (J Med Chem, 1999).

Assays:
Endothelin-1 receptor = target: T1, Endothelin-1 receptor (Homo sapiens, UniProt P25101); assay: Inhibition of [125I]-ET-1 (ETA assay) binding to human cloned Endothelin A receptor in CHO cells; type: cell-based
T1 sequence (P25101 whole entry): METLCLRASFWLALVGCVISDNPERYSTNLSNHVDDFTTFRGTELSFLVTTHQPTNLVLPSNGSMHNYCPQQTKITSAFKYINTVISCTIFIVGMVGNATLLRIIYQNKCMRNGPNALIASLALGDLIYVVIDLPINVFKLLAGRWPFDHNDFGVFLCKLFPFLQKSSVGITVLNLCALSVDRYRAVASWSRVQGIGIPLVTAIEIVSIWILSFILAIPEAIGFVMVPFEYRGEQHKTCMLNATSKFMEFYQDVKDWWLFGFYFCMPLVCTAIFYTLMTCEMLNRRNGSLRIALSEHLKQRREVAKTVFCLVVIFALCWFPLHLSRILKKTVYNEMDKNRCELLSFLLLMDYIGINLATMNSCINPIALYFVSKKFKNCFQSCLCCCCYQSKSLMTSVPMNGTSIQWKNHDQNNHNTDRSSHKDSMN
How it was run: (§1)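 CHO cells stably expressing human ETA or ETB receptor; 10–50 µg membrane protein incubated 30 min at 25 °C in 50 mM Tris-HCl pH 7.4, 5 mM MnCl2, 40 µg/mL bacitracin, 0.2% BSA, with 25 pM [125I]ET-1 (ETA) or 25 pM [125I]ET-3 (ETB). Nonspecific binding with 0.1 µM ET-1; filtration, scintillation counting. Triplicate, repeated at least once; Ki by Cheng–Prusoff or nonlinear regression, ±SE.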

[1] = target: T2, Endothelin receptor, ET-A/ET-B (Homo sapiens) (UniProt P24530+P25101); assay: Selectivity for Endothelin A receptor compared to Endothelin B receptor.; type: protein assay
[2] = target: T3, Endothelin receptor type B (Homo sapiens, UniProt P24530); assay: Inhibition of [125I]ET-3 (ETB assay) binding to human cloned Endothelin B receptor in CHO cells; type: cell-based; how it was run: as §1
T3 sequence (P24530 whole entry): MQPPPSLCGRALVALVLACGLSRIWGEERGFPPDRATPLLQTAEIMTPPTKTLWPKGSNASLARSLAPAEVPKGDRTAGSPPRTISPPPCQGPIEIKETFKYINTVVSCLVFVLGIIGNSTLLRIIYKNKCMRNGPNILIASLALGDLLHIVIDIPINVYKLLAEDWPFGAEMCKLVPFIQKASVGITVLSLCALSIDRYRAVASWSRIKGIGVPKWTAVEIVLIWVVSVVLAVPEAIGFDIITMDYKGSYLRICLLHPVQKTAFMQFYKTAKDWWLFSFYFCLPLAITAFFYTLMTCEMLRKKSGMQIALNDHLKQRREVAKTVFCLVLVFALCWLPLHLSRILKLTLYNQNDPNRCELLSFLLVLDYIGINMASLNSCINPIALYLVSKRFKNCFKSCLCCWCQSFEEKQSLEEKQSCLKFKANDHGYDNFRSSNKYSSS

Rattus norvegicus [3] = assay: Percent reduction of big ET-induced blood pressure increase in drug treated rats with LU 135252 and 10 mg/Kg of compound given perorally was reported as (AUD 30 min) in mmHg(min); type: functional
How it was run: (§2)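 Male Sprague–Dawley rats dosed 10 mg/kg p.o.; urethane anesthesia (1.6 g/kg i.p.), tracheotomy 90 min later, carotid artery cannulated for blood pressure, jugular vein for agonist. Big ET-1 20 µg/kg i.v. at 120 min post-dose; pressure recorded over 30 min as area under the data (AUD30min), compared with control; mean ± SEM.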

Rattus norvegicus [4] = assay: Inhibition of big ET-induced blood pressure increase in drug treated rats with LU 135252 and 10 mg/Kg of compound given perorally was reported as (AUD 30 min) in mmHg(min); type: functional; how it was run: as §2
[5] = target: T4, Endothelin receptor (Rattus norvegicus) (UniProt P26684+P21451); conditions: Blood, 10 mg/kg
[6] = target: T4, Endothelin receptor (Rattus norvegicus); conditions: Blood, 10 mg/kg; remark: listed apart in the source
[7] = target: T2, Endothelin receptor, ET-A/ET-B (Homo sapiens); assay: Compound was tested for inhibition of big ET-induced bronchospasm in drug treated guinea pigs with LU 135252 and balanced ETA/B receptor antagonists at 10 mg/kg oral dose was reported as (AUD 30 min) in mL(min); conditions: Cavia porcellus
[8] = target: T2, Endothelin receptor, ET-A/ET-B (Homo sapiens); assay: Compound was tested for %inhibition of big ET-induced bronchospasm in guinea pigs with LU 135252 and balanced ETA/B receptor antagonists at 10 mg/kg oral dose was reported as (AUD 30 min) in mL(min); conditions: Cavia porcellus
Rattus norvegicus [9] = assay: Inhibition of big ET-induced blood pressure increase in drug treated rats with 10 mg/Kg of compound given perorally was reported as (AUD 30 min) in mmHg(min); type: functional; how it was run: as §2
[10] = target: T2, Endothelin receptor, ET-A/ET-B (Homo sapiens); conditions: Rattus norvegicus; 30 mg/kg
[11] = target: T2, Endothelin receptor, ET-A/ET-B (Homo sapiens); conditions: Rattus norvegicus; 10 mg/kg

T4 sequence (P21451 whole entry, looked up): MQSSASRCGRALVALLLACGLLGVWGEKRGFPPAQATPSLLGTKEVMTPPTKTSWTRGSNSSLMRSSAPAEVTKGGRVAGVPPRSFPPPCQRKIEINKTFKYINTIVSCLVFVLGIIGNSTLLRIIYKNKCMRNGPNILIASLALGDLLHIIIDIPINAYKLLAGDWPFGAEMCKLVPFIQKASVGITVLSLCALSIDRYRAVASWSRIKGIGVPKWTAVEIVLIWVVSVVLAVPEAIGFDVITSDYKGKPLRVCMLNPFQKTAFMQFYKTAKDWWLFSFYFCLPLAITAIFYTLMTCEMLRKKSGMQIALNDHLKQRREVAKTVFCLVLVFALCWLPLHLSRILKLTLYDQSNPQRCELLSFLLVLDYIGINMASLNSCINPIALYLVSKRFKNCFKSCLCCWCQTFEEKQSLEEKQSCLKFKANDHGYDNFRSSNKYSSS
T4 sequence (P26684 whole entry, looked up): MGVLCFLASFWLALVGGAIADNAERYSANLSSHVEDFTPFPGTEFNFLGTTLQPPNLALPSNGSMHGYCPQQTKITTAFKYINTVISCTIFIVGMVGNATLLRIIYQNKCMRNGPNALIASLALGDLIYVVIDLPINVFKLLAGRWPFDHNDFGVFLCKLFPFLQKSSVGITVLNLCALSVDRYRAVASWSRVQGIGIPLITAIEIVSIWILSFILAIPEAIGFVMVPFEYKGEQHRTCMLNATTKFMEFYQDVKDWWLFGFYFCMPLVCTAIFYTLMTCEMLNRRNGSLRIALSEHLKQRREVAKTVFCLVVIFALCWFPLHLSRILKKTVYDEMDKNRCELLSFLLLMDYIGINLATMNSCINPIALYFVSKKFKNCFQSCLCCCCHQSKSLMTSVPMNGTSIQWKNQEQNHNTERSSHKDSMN

| Compound | Ki (Endothelin-1 receptor) [nM] | Ratio [1] | Ki [2] [nM] | further results |
| --- | --- | --- | --- | --- |
| COc1cc(/C=C/COC(c2ccccc2)(c2ccccc2)C(Oc2nc(C)cc(C)n2)C(=O)O)cc(OC)c1OC (stereo not drawn) | 48 | 0.4 | 20 | – |
| CCOc1ccc(CCOC(c2ccccc2)(c2ccccc2)C(Oc2nc(C)cc(C)n2)C(=O)O)cc1OC (stereo not drawn) | 3.13 | 8 | 25.1 | BP increase (Rattus norvegicus [3]): 68%; BP increase (Rattus norvegicus [4]): 475 mmHg |
| COc1ccccc1Oc1c(NS(=O)(=O)c2ccc(C(C)(C)C)cc2)nc(-c2ncccn2)nc1OCCO | – | – | – | BP increase [5]: 1400 AUD30min; BP increase [6]: 7% |
| COc1ccc(CCOC(c2ccccc2)(c2ccccc2)C(Oc2nc(C)cc(C)n2)C(=O)O)cc1OC (stereo not drawn) | – | 2 | – | Reduction in respiratory volume [7]: 71 mL; Reduction in respiratory volume [8]: 67%; BP increase (Rattus norvegicus [3]): 58%; BP increase (Rattus norvegicus [4]): 641 mmHg |
| COc1cc(CCOC(c2ccccc2)(c2ccccc2)C(Oc2nc(C)cc(C)n2)C(=O)O)cc(OC)c1OC (stereo not drawn) | 1.38 | 2.3 | 3.21 | BP increase (Rattus norvegicus [3]): 25%; BP increase (Rattus norvegicus [4]): 1123 mmHg |
| COc1ccc(CCOC(c2ccc(C)cc2)(c2ccc(C)cc2)C(Oc2nc(OC)c3c(n2)OCC3)C(=O)O)cc1 (stereo not drawn) | 105 | 0.7 | 71.2 | – |
| CCc1ccc(C(OCCc2ccc(OC)cc2)(c2ccc(CC)cc2)C(Oc2nc(C)cc(C)n2)C(=O)O)cc1 (stereo not drawn) | 250 | 0.8 | 195 | – |
| COc1ccc(COC(c2ccccc2)(c2ccccc2)C(Oc2nc(C)cc(C)n2)C(=O)O)cc1OC (stereo not drawn) | 2 | 31 | 63 | – |
| Cc1cc(C)nc(OC(C(=O)O)C(OCCc2ccccc2)(c2ccccc2)c2ccccc2)n1 (stereo not drawn) | 25 | 9.2 | 230 | – |
| CCc1ccc(C(OCCc2ccc(OC)c(OC)c2)(c2ccc(CC)cc2)C(Oc2nc(C)cc(OC)n2)C(=O)O)cc1 (stereo not drawn) | 39.3 | 1 | 40 | – |
| Cc1ccc(CCCOC(c2ccccc2)(c2ccccc2)C(Oc2nc(C)cc(C)n2)C(=O)O)cc1 (stereo not drawn) | 23 | – | 170 | – |
| COc1ccc(CCOC(c2ccccc2)(c2ccccc2)C(Oc2nc(C)cc(C)n2)C(=O)O)cc1 (stereo not drawn) | – | 4 | 24.2 | BP increase (Rattus norvegicus [3]): 33%; BP increase (Rattus norvegicus [4]): 976 mmHg |
| COc1ccc(CCOC(c2ccccc2)(c2ccccc2)C(Oc2nc(C)cc(OC)n2)C(=O)O)cc1 (stereo not drawn) | 1.95 | 11.8 | – | – |
| COc1cc(CCOC(c2ccccc2)(c2ccccc2)C(Oc2nc(C)cc(C)n2)C(=O)O)ccc1OCC(=O)O (stereo not drawn) | 1.92 | 12 | 24 | BP increase (Rattus norvegicus [3]): 14%; BP increase (Rattus norvegicus [4]): 1294 mmHg |
| Cc1ccc(CCOC(c2ccccc2)(c2ccccc2)C(Oc2nc(C)cc(C)n2)C(=O)O)cc1 (stereo not drawn) | 32.5 | – | 55 | – |
| Cc1cc(C)nc(OC(C(=O)O)C(OCCc2ccc(O)cc2)(c2ccccc2)c2ccccc2)n1 (stereo not drawn) | 3.48 | 4.7 | 16.2 | – |
| COc1cc(C)nc(OC(C(=O)O)C(OCCc2ccc(OC)c(OC)c2)(c2ccc(Cl)cc2)c2ccc(Cl)cc2)n1 (stereo not drawn) | – | 0.6 | – | – |
| COc1ccc(CCOC(c2ccccc2)(c2ccccc2)[C@H](Oc2nc(C)cc(C)n2)C(=O)O)cc1OC [FELOPRENTAN] | 2.15 | 2.2 | 4.75 | Reduction in respiratory volume [7]: 46 mL; Reduction in respiratory volume [8]: 79%; BP increase (Rattus norvegicus [3]): 61%; BP increase (Rattus norvegicus [4]): 583 mmHg |
| COc1cc(OC)nc(O[C@H](C(=O)O)C(OC)(c2ccccc2)c2ccccc2)n1 [DARUSENTAN] | – | – | – | BP increase (Rattus norvegicus [9]): 636 mmHg; Reduction in respiratory volume [10]: 172 mL; Reduction in respiratory volume [11]: 19 mL |
| Cc1ccc(/C=C/COC(c2ccccc2)(c2ccccc2)C(Oc2nc(C)cc(C)n2)C(=O)O)cc1 (stereo not drawn) | 32 | – | 320 | – |
| COc1ccc(OC(c2ccccc2)(c2ccccc2)C(Oc2nc(C)cc(C)n2)C(=O)O)cc1OC (stereo not drawn) | 0.48 | 125 | 60 | – |
| Cc1cc(C)nc(OC(C(=O)O)C(OCCc2ccc(Cl)cc2)(c2ccccc2)c2ccccc2)n1 (stereo not drawn) | – | 4.7 | 94.1 | – |
| CCc1ccc(C(OCCc2ccc(OC)cc2)(c2ccc(CC)cc2)C(Oc2nc(C)cc(OC)n2)C(=O)O)cc1 (stereo not drawn) | 155 | 1 | 160 | – |
| COc1cc(C)nc(OC(C(=O)O)C(OCCc2ccc(OC)c(OC)c2)(c2ccccc2)c2ccccc2)n1 (stereo not drawn) | 2.37 | 6.2 | 14.7 | – |
| Cc1cc(C)nc(OC(C(=O)O)C(OCCc2ccc(C(=O)O)cc2)(c2ccccc2)c2ccccc2)n1 (stereo not drawn) | 1.5 | 77 | 115 | – |
| COc1ccc(CCOC(c2ccc(Cl)cc2)(c2ccc(Cl)cc2)C(Oc2nc3c(c(OC)n2)CCC3)C(=O)O)cc1OC (stereo not drawn) | 290 | 0.7 | 215 | – |
